Data published in ChEMBL document CHEMBL1152317, “Hypoglycemic activity of extracts and compounds from the leaves of Hintonia standleyana and H. latiflora: potential alternatives to the use of the stem bark of these species” (2009).

How the values were obtained:
Assay type in all cases: functional
Rattus norvegicus [1] = assay: Hypoglycemic activity in normal Wistar rat assessed as variation in glycemia at 10 mg/kg administered via intragastric route after 1.5 hrs by glucose oxidase method relative to control
How it was run: (§1)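 Normoglycemic rats (180–220 g), 6 per group, standard pellet diet and water ad libitum. Test agent was suspended in 0.05% Tween 80 in saline and given by gavage. Controls got vehicle at 0.5 mL/100 g. Tail-incision blood was sampled at 0 h and after dosing and read by glucometer. Glycemia change was expressed as % of the 0 h value; ANOVA with Dunnett's test versus vehicle.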

Rattus norvegicus [2] = assay: Hypoglycemic activity in normal Wistar rat assessed as variation in glycemia at 10 mg/kg administered via intragastric route after 3 hrs by glucose oxidase method relative to control; how it was run: as §1
Rattus norvegicus [3] = assay: Hypoglycemic activity in normal Wistar rat assessed as variation in glycemia at 10 mg/kg administered via intragastric route after 5 hrs by glucose oxidase method relative to control; how it was run: as §1
Rattus norvegicus [4] = assay: Hypoglycemic activity in normal Wistar rat assessed as variation in glycemia at 10 mg/kg administered via intragastric route after 7 hrs by glucose oxidase method relative to control; how it was run: as §1
Rattus norvegicus [5] = assay: Hypoglycemic activity in normal Wistar rat assessed as variation in glycemia at 10 mg/kg administered via intragastric route after 9 hrs by glucose oxidase method relative to control; how it was run: as §1
Rattus norvegicus [6] = assay: Antihyperglycemic activity in streptozotocin-induced diabetic Wistar rat assessed as variation in glycemia at 10 mg/kg administered via intragastric route 7 days after streptozotocin challenge measured after 1.5 hrs of compound administration by glucose oxidase method relative to control
How it was run: (§2)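 Diabetes induced by single ip streptozotocin 50 mg/kg in 0.1 M citrate buffer pH 4.5; rats with glucose above 250 mg/dL after 7 days included. Rats 180–220 g, 6 per group. Test agent suspended in 0.05% Tween 80 in saline, given intragastrically; vehicle controls. Tail-vein blood sampled at 0 h and after dosing; glucometer reading; % change calculated from 0 h value.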

Rattus norvegicus [7] = assay: Antihyperglycemic activity in streptozotocin-induced diabetic Wistar rat assessed as variation in glycemia at 10 mg/kg administered via intragastric route 7 days after streptozotocin challenge measured after 3 hrs of compound administration by glucose oxidase method relative to control; how it was run: as §2
Rattus norvegicus [8] = assay: Antihyperglycemic activity in streptozotocin-induced diabetic Wistar rat assessed as variation in glycemia at 10 mg/kg administered via intragastric route 7 days after streptozotocin challenge measured after 5 hrs of compound administration by glucose oxidase method relative to control; how it was run: as §2
Rattus norvegicus [9] = assay: Antihyperglycemic activity in streptozotocin-induced diabetic Wistar rat assessed as variation in glycemia at 10 mg/kg administered via intragastric route 7 days after streptozotocin challenge measured after 7 hrs of compound administration by glucose oxidase method relative to control; how it was run: as §2
Rattus norvegicus [10] = assay: Antihyperglycemic activity in streptozotocin-induced diabetic Wistar rat assessed as variation in glycemia at 10 mg/kg administered via intragastric route 7 days after streptozotocin challenge measured after 9 hrs of compound administration by glucose oxidase method relative to control; how it was run: as §2

Structure (SMILES) | Activity (Rattus norvegicus [1]) [%] | Activity (Rattus norvegicus [2]) [%] | Activity (Rattus norvegicus [3]) [%] | Activity (Rattus norvegicus [4]) [%] | Activity (Rattus norvegicus [5]) [%] | Activity (Rattus norvegicus [6]) [%] | Activity (Rattus norvegicus [7]) [%] | Activity (Rattus norvegicus [8]) [%] | Activity (Rattus norvegicus [9]) [%] | Activity (Rattus norvegicus [10]) [%]
CC(=O)OC[C@H]1O[C@@H](Oc2cc(O)cc3oc(=O)cc(-c4ccc(O)c(O)c4)c23)[C@H](O)[C@@H](O)[C@H]1O | -9.2 | -29.9 | -28.6 | -25 | -30.6 | -5 | -20.7 | -29.5 | -34.7 | -37.2
CC(=O)OC[C@H]1O[C@@H](Oc2cc(O)cc3oc(=O)cc(-c4ccc(O)cc4)c23)[C@H](O)[C@@H](O)[C@H]1O | -10.3 | -17.8 | -20.9 | -27.2 | -24 | -11 | -24.9 | -22.7 | -25.2 | -27.1
COc1ccc(Cl)cc1C(=O)NCCc1ccc(S(=O)(=O)NC(=O)NC2CCCCC2)cc1 [GLYBURIDE] | -8.4 | -30.1 | -47.6 | -41.8 | -37.1 | -13.7 | -35.5 | -35.9 | -35.2 | -36.7
